Reference: ChEMBL document CHEMBL1125428, “Development of 2,3-dihydro-6-(3-phenoxypropyl)-2-(2-phenylethyl)-5-benzofuranol (L-670,630) as a potent and orally active inhibitor of 5-lipoxygenase” (J Med Chem, 1992)

Key:
Rattus norvegicus [1] = species: Rattus norvegicus; assay: Effective dose against antigen induced dyspnea in hyperactive inbred rat at a dose of […]; type: functional
Rattus norvegicus [2] = assay: Total radioactivity in tissues of male sd rats dosed orally with H-labeled compound at 21 mg/kg after 30 min in lung; type: functional; conditions: route oral
How it was run: (§1)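 Male Sprague-Dawley rats received ³H-labelled drug (phenoxy ring, 3.96 μCi/mg) in PEG-400 by gavage at 21 mg/kg. Animals were killed at 5, 15, 30 min and at 1, 2, 4, 24 and 48 h. Homogenates were pooled per group, and total radioactivity was measured as the mean of duplicate combustions, in μg equiv/g. Two or three rats were used per point, except one rat at 24 and 48 h.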

Rattus norvegicus [3] = assay: % compound was determined by the amount of radioactivity elute with H-labeled at 21 mg/kg after 5 min using RP-HPLC. at a dose of 380 ug/g in lung of male sd rat.; type: functional
Rattus norvegicus [4] = assay: Total radioactivity in tissues of male sd rats dosed intravenously with H-labeled compound at 21 mg/kg after 10 min in liver; type: functional; conditions: route intravenous
How it was run: (§2)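 Male Sprague-Dawley rats given ³H compound iv via femoral vein in PEG-400, 21 mg/kg, 3.96 μCi/mg. Killed at 2, 10, 30 min, 1, 2 and 4 h. Total radioactivity measured by combustion of composited tissue homogenates, in duplicate. Two or three rats per time point, one at 10 and 30 min.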

Rattus norvegicus [5] = assay: Total radioactivity in tissues of male sd rats dosed intravenously with H-labeled compound at 21 mg/kg after 10 min in plasma; type: functional; conditions: route intravenous
Rattus norvegicus [6] = assay: Total radioactivity in tissues of male sd rats dosed intravenously with H-labeled compound at 21 mg/kg after 1 hr in kidney; type: functional; conditions: route intravenous; how it was run: as §2
Rattus norvegicus [7] = assay: Total radioactivity in tissues of male sd rats dosed intravenously with H-labeled compound at 21 mg/kg after 1 hr in liver; type: functional; conditions: route intravenous; how it was run: as §2
Rattus norvegicus [8] = assay: Total radioactivity in tissues of male sd rats dosed intravenously with H-labeled compound at 21 mg/kg after 1 hr in lung; type: functional; conditions: route intravenous; how it was run: as §2
Rattus norvegicus [9] = assay: Total radioactivity in tissues of male sd rats dosed intravenously with H-labeled compound at 21 mg/kg after 1 hr in plasma; type: functional; conditions: route intravenous
Rattus norvegicus [10] = assay: Total radioactivity in tissues of male sd rats dosed intravenously with H-labeled compound at 21 mg/kg after 2 hr in liver; type: functional; conditions: route intravenous; how it was run: as §2
Rattus norvegicus [11] = assay: Total radioactivity in tissues of male sd rats dosed intravenously with H-labeled compound at 21 mg/kg after 2 hr in lung; type: functional; conditions: route intravenous; how it was run: as §2
Rattus norvegicus [12] = assay: Total radioactivity in tissues of male sd rats dosed intravenously with H-labeled compound at 21 mg/kg after 2 hr in plasma; type: functional; conditions: route intravenous
Rattus norvegicus [13] = assay: Total radioactivity in tissues of male sd rats dosed intravenously with H-labeled compound at 21 mg/kg after 2 min in kidney; type: functional; conditions: route intravenous; how it was run: as §2
Rattus norvegicus [14] = assay: Total radioactivity in tissues of male sd rats dosed intravenously with H-labeled compound at 21 mg/kg after 2 min in liver; type: functional; conditions: route intravenous; how it was run: as §2
Rattus norvegicus [15] = assay: Total radioactivity in tissues of male sd rats dosed intravenously with H-labeled compound at 21 mg/kg after 2 min in lung; type: functional; conditions: route intravenous; how it was run: as §2
Rattus norvegicus [16] = assay: Total radioactivity in tissues of male sd rats dosed intravenously with H-labeled compound at 21 mg/kg after 2 min in plasma; type: functional; conditions: route intravenous
Rattus norvegicus [17] = assay: Total radioactivity in tissues of male sd rats dosed intravenously with H-labeled compound at 21 mg/kg after 30 min in kidney; type: functional; conditions: route intravenous; how it was run: as §2
Rattus norvegicus [18] = assay: Total radioactivity in tissues of male sd rats dosed intravenously with H-labeled compound at 21 mg/kg after 30 min in lung; type: functional; conditions: route intravenous; how it was run: as §2
Rattus norvegicus [19] = assay: Total radioactivity in tissues of male sd rats dosed intravenously with H-labeled compound at 21 mg/kg after 30 min in plasma; type: functional; conditions: route intravenous
Rattus norvegicus [20] = assay: Total radioactivity in tissues of male sd rats dosed intravenously with H-labeled compound at 21 mg/kg after 4 hr in kidney; type: functional; conditions: route intravenous; how it was run: as §2
Rattus norvegicus [21] = assay: Total radioactivity in tissues of male sd rats dosed orally with H-labeled compound at 21 mg/kg after 5 min in liver; type: functional; conditions: route oral; how it was run: as §1
Rattus norvegicus [22] = assay: Total radioactivity in tissues of male sd rats dosed orally with H-labeled compound at 21 mg/kg after 5 min in plasma; type: functional; conditions: route oral; how it was run: as §1
Rattus norvegicus [23] = assay: Total radioactivity in tissues of male sd rats dosed orally with H-labeled compound at 21 mg/kg after 48 hr in kidney; type: functional; conditions: route oral; how it was run: as §1
Rattus norvegicus [24] = assay: Total radioactivity in tissues of male sd rats dosed orally with H-labeled compound at 21 mg/kg after 48 hr in liver; type: functional; conditions: route oral; how it was run: as §1
Rattus norvegicus [25] = assay: Total radioactivity in tissues of male sd rats dosed orally with H-labeled compound at 21 mg/kg after 48 hr in plasma; type: functional; conditions: route oral; how it was run: as §1
Rattus norvegicus [26] = assay: Total radioactivity in tissues of male sd rats dosed orally with H-labeled compound at 21 mg/kg after 4 hr in kidney; type: functional; conditions: route oral; how it was run: as §1
Rattus norvegicus [27] = assay: Total radioactivity in tissues of male sd rats dosed orally with H-labeled compound at 21 mg/kg after 4 hr in liver; type: functional; conditions: route oral; how it was run: as §1
Rattus norvegicus [28] = assay: Total radioactivity in tissues of male sd rats dosed intravenously with H-labeled compound at 21 mg/kg after 4 hr in lung; type: functional; conditions: route intravenous
How it was run: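 ³H label in the phenoxy ring, dissolved in PEG-400, specific activity 3.96 μCi/mg, given iv via femoral vein at 21 mg/kg to male Sprague-Dawley rats. Animals were killed at 2, 10, 30 min, 1, 2 and 4 h. Tissues from each group were pooled and homogenized, and total radioactivity was measured by combustion, averaged over duplicate combustions. Results are expressed as μg equiv/g. Two or three rats were used per time point.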

Rattus norvegicus [29] = assay: Total radioactivity in tissues of male sd rats dosed orally with H-labeled compound at 21 mg/kg after 15 min in plasma; type: functional; conditions: route oral; how it was run: as §1
Rattus norvegicus [30] = assay: Total radioactivity in tissues of male sd rats dosed orally with H-labeled compound at 21 mg/kg after 1 hr in plasma; type: functional; conditions: route oral; how it was run: as §1
Rattus norvegicus [31] = assay: Total radioactivity in tissues of male sd rats dosed orally with H-labeled compound at 21 mg/kg after 24 hr r in kidney; type: functional; conditions: route oral; how it was run: as §1
Rattus norvegicus [32] = assay: Total radioactivity in tissues of male sd rats dosed orally with H-labeled compound at 21 mg/kg after 24 hr r in liver; type: functional; conditions: route oral; how it was run: as §1
Rattus norvegicus [33] = assay: Total radioactivity in tissues of male sd rats dosed orally with H-labeled compound at 21 mg/kg after 24 hr r in lung; type: functional; conditions: route oral; how it was run: as §1
Rattus norvegicus [34] = assay: Total radioactivity in tissues of male sd rats dosed orally with H-labeled compound at 21 mg/kg after 24 hr r in plasma; type: functional; conditions: route oral; how it was run: as §1
[35] = Measure of AUCpo/AUCiv x 100% of the parent compound before (free) and after (total) beta-glucuronidase treatment; total 54%; type: ADME, organism-based; conditions: in vivo, po; read-out: Bioavailabiility
Rattus norvegicus [36] = assay: Total radioactivity in tissues of male sd rats dosed orally with H-labeled compound at 21 mg/kg after 15 min in lung; type: functional; conditions: route oral; how it was run: as §1
Rattus norvegicus [37] = assay: Total radioactivity in tissues of male sd rats dosed orally with H-labeled compound at 21 mg/kg after 48 hr in lung; type: functional; conditions: route oral; how it was run: as §1
Rattus norvegicus [38] = assay: Amount of radioactivity elute with H-labeled at 21 mg/kg after 4 hr using RP-HPLC. at a dose of […] in lung of male sd rat.

Oc1cc2c(cc1CCCOc1ccccc1)OC(CCc1ccccc1)C2 (stereo not drawn)
ED50 at […] (Rattus norvegicus [1]): 0.06 mg/kg | Total radioactivity (Rattus norvegicus [2]): 4.11 ug equiv g-1 | Activity (Rattus norvegicus [3]): 80.4% | Total radioactivity (Rattus norvegicus [4]): 143.94 ug equiv g-1 | Total radioactivity (Rattus norvegicus [5]): 9.65 ug equiv g-1 | Total radioactivity (Rattus norvegicus [6]): 11.78 ug equiv g-1 | Total radioactivity (Rattus norvegicus [7]): 26.77 ug equiv g-1 | Total radioactivity (Rattus norvegicus [8]): 40.77 ug equiv g-1 | Total radioactivity (Rattus norvegicus [9]): 3.34 ug equiv g-1 | Total radioactivity (Rattus norvegicus [10]): 3.31 ug equiv g-1 | Total radioactivity (Rattus norvegicus [11]): 1.6 ug equiv g-1 | Total radioactivity (Rattus norvegicus [12]): 0.88 ug equiv g-1 | Total radioactivity (Rattus norvegicus [13]): 51.19 ug equiv g-1 | Total radioactivity (Rattus norvegicus [14]): 142.77 ug equiv g-1 | Total radioactivity (Rattus norvegicus [15]): 100.78 ug equiv g-1 | Total radioactivity (Rattus norvegicus [16]): 10.34 ug equiv g-1 | Total radioactivity (Rattus norvegicus [17]): 22.75 ug equiv g-1 | Total radioactivity (Rattus norvegicus [18]): 56.91 ug equiv g-1 | Total radioactivity (Rattus norvegicus [19]): 5.81 ug equiv g-1 | Total radioactivity (Rattus norvegicus [20]): 2.82 ug equiv g-1 | Total radioactivity (Rattus norvegicus [21]): 12.12 ug equiv g-1 | Total radioactivity (Rattus norvegicus [22]): 7.74 ug equiv g-1 | Total radioactivity (Rattus norvegicus [23]): 0.03 ug equiv g-1 | Total radioactivity (Rattus norvegicus [24]): 0.11 ug equiv g-1 | Total radioactivity (Rattus norvegicus [25]): 0.82 ug equiv g-1 | Total radioactivity (Rattus norvegicus [26]): 2.75 ug equiv g-1 | Total radioactivity (Rattus norvegicus [27]): 13.77 ug equiv g-1 | Total radioactivity (Rattus norvegicus [28]): 5 ug equiv g-1 | Total radioactivity (Rattus norvegicus [29]): 1.08 ug equiv g-1 | Total radioactivity (Rattus norvegicus [30]): 1.41 ug equiv g-1 | Total radioactivity (Rattus norvegicus [31]): 0.15 ug equiv g-1 | Total radioactivity (Rattus norvegicus [32]): 0.68 ug equiv g-1 | Total radioactivity (Rattus norvegicus [33]): 0.1 ug equiv g-1 | Total radioactivity (Rattus norvegicus [34]): 0.64 ug equiv g-1 | bioavailability [35]: 5% | Total radioactivity (Rattus norvegicus [36]): 190.97 ug equiv g-1 | Total radioactivity (Rattus norvegicus [37]): 0.09 ug equiv g-1 | Activity (Rattus norvegicus [38]): 8.9%
